Results as given in ChEMBL document CHEMBL1145020, “Synthesis and structure-activity relationships of 6,7-disubstituted 4-anilinoquinoline-3-carbonitriles. The design of an orally active, irreversible inhibitor of the tyrosine kinase activity of the epidermal growth factor receptor (EGFR) and the human epidermal growth factor receptor-2 (HER-2)” (J Med Chem, 2003).

test system: A-431; test: Concentration required to inhibit growth of human carcinoma epidermoid (A431) cell line; format: functional, cell-based; details: not given

SMILES | IC50 [nM]
C/C=C/C(=O)Nc1ccc2ncc(C#N)c(Nc3cccc(Br)c3)c2c1 | 4400
N#Cc1cnc2ccc(NC(=O)C#CCN3CCSCC3)cc2c1Nc1cccc(Br)c1 | 100

test system: not listed separately; test: Concentration required to inhibit growth of human carcinoma breast (SKBR3) cell line; format: functional; details: SK-BR-3
Outline: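 Cell growth inhibition measured from dose–response curves at five concentrations. […] Reported values average at least two determinations.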

SMILES | IC50 [nM]
COc1cc2ncc(C#N)c(Nc3ccc(F)c(Cl)c3)c2cc1NC(=O)/C=C/C(C)N(C)C (stereo not given) | 190
C/C=C/C(=O)Nc1cc2c(Nc3ccc(F)c(Cl)c3)c(C#N)cnc2cc1OCC | 170
COc1cc(NC(=O)/C=C/CN2CCOCC2)cc2c(Nc3cccc(Br)c3)c(C#N)cnc12 | 2660
COc1cc2ncc(C#N)c(Nc3ccc(F)c(Cl)c3)c2cc1NC(=O)/C=C/CN1CCOCC1 | 110
COc1cc2ncc(C#N)c(Nc3ccc(F)c(Cl)c3)c2cc1NC(=O)/C=C/C(C)N1CCOCC1 (stereo not given) | 200
C=C(CN1CCOCC1)C(=O)Nc1ccc2ncc(C#N)c(Nc3ccc(F)c(Cl)c3)c2c1 | 220
COc1cc2ncc(C#N)c(Nc3ccc(F)c(Cl)c3)c2cc1NC(=O)/C=C/CN(C)C | 40
CCOc1cc2ncc(C#N)c(Nc3cccc(Br)c3)c2cc1NC(=O)/C=C/CN(C)C | 30
CCOc1cc2ncc(C#N)c(Nc3cccc(Br)c3)c2cc1NC(=O)/C=C/CN1CCOCC1 | 70
N#Cc1cnc2ccc(NC(=O)/C=C/CN3CCOCC3)cc2c1Nc1ccc(F)c(Cl)c1 | 220
CCN(CC)C(C)/C=C/C(=O)Nc1cc2c(Nc3ccc(F)c(Cl)c3)c(C#N)cnc2cc1OC (stereo not given) | 310
C/C=C/C(=O)Nc1ccc2ncc(C#N)c(Nc3cccc(Br)c3)c2c1 | 10100
N#Cc1cnc2ccc(NC(=O)C#CCN3CCSCC3)cc2c1Nc1cccc(Br)c1 | 70
COc1cc2ncc(C#N)c(Nc3cccc(Br)c3)c2cc1NC(=O)/C=C/CN1CCOCC1 | 120
CN(C)C/C=C/C(=O)Nc1cc2c(Nc3ccc(F)c(Cl)c3)c(C#N)cnc2cc1OC(F)(F)F | 300
CCN(CC)C/C=C/C(=O)Nc1cc2c(Nc3ccc(F)c(Cl)c3)c(C#N)cnc2cc1OC | 50
CCOc1cc2ncc(C#N)c(Nc3ccc(F)c(Cl)c3)c2cc1NC(=O)/C=C/CN(C)C [PELITINIB] | 10

target: Receptor tyrosine-protein kinase erbB-2 (Homo sapiens, UniProt P04626); test: Concentration required to inhibit autophosphorylation of cytoplasmic domain of human epidermal growth factor receptor-2; details: not given
Sequence (P04626 whole entry, the tested form may be a part): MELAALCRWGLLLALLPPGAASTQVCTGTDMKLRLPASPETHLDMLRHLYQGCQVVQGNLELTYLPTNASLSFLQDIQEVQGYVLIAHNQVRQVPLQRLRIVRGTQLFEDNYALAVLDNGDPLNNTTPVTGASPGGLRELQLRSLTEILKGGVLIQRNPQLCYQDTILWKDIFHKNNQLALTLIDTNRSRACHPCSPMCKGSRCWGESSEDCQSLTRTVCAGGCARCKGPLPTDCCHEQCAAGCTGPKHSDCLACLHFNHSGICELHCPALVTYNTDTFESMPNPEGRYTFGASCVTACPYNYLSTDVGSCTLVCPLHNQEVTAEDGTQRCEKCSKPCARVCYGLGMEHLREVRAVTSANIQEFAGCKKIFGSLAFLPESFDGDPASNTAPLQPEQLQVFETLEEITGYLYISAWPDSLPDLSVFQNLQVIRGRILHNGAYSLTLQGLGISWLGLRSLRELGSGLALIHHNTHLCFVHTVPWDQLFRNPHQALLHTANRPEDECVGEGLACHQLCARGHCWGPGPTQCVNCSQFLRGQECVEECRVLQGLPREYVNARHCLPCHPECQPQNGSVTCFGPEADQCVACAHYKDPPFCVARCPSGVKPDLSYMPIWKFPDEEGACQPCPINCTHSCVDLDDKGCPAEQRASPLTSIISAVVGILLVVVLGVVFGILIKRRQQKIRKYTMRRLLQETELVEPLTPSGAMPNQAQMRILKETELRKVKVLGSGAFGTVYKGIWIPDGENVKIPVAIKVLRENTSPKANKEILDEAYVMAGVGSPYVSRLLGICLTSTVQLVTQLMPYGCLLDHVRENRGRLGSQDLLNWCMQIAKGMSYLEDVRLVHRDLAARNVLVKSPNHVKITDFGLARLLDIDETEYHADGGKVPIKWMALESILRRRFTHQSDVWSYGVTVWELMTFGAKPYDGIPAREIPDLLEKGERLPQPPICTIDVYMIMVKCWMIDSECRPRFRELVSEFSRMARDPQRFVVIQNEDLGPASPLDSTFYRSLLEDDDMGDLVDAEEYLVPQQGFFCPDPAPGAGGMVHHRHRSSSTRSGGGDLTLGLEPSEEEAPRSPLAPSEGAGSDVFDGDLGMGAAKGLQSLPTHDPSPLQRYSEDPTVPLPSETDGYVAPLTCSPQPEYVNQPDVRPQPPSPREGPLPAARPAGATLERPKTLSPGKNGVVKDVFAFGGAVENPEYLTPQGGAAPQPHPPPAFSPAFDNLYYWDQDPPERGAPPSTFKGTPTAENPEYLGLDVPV

SMILES | IC50 [nM]
C/C=C/C(=O)Nc1cc2c(Nc3ccc(F)c(Cl)c3)c(C#N)cnc2cc1OCC | 21500
COc1cc2ncc(C#N)c(Nc3ccc(F)c(Cl)c3)c2cc1NC(=O)/C=C/C(C)N1CCOCC1 (stereo not given) | 34000
C=C(CN1CCOCC1)C(=O)Nc1ccc2ncc(C#N)c(Nc3ccc(F)c(Cl)c3)c2c1 | 4390
CCOc1cc2ncc(C#N)c(Nc3cccc(Br)c3)c2cc1NC(=O)/C=C/CN1CCOCC1 | 34000
N#Cc1cnc2ccc(NC(=O)/C=C/CN3CCOCC3)cc2c1Nc1ccc(F)c(Cl)c1 | 8740
N#Cc1cnc2ccc(NC(=O)C#CCN3CCSCC3)cc2c1Nc1cccc(Br)c1 | 1040

More lines, now with the values ahead:

IC50 [nM] | SMILES
11800 | COc1cc2ncc(C#N)c(Nc3ccc(F)c(Cl)c3)c2cc1NC(=O)/C=C/C(C)N(C)C (stereo not given)
23600 | COc1cc(NC(=O)/C=C/CN2CCOCC2)cc2c(Nc3cccc(Br)c3)c(C#N)cnc12
31400 | COc1cc2ncc(C#N)c(Nc3ccc(F)c(Cl)c3)c2cc1NC(=O)/C=C/CN1CCOCC1
4490 | COc1cc2ncc(C#N)c(Nc3ccc(F)c(Cl)c3)c2cc1NC(=O)/C=C/CN(C)C
2970 | CCOc1cc2ncc(C#N)c(Nc3cccc(Br)c3)c2cc1NC(=O)/C=C/CN(C)C
9580 | CCN(CC)C(C)/C=C/C(=O)Nc1cc2c(Nc3ccc(F)c(Cl)c3)c(C#N)cnc2cc1OC (stereo not given)
34100 | COc1cc2ncc(C#N)c(Nc3cccc(Br)c3)c2cc1NC(=O)/C=C/CN1CCOCC1
4130 | CN(C)C/C=C/C(=O)Nc1cc2c(Nc3ccc(F)c(Cl)c3)c(C#N)cnc2cc1OC(F)(F)F
7800 | CCN(CC)C/C=C/C(=O)Nc1cc2c(Nc3ccc(F)c(Cl)c3)c(C#N)cnc2cc1OC

test system: SW-620; test: Concentration required to inhibit growth of human carcinoma colon (SW620) cell line; format: functional, cell-based; details: not given

SMILES | IC50 [nM]
COc1cc2ncc(C#N)c(Nc3ccc(F)c(Cl)c3)c2cc1NC(=O)/C=C/C(C)N1CCOCC1 (stereo not given) | 4940
C=C(CN1CCOCC1)C(=O)Nc1ccc2ncc(C#N)c(Nc3ccc(F)c(Cl)c3)c2c1 | 490
CCOc1cc2ncc(C#N)c(Nc3cccc(Br)c3)c2cc1NC(=O)/C=C/CN1CCOCC1 | 2880
N#Cc1cnc2ccc(NC(=O)/C=C/CN3CCOCC3)cc2c1Nc1ccc(F)c(Cl)c1 | 6330
N#Cc1cnc2ccc(NC(=O)C#CCN3CCSCC3)cc2c1Nc1cccc(Br)c1 | 350

More lines, now with the values ahead:

IC50 [nM] | SMILES
1130 | COc1cc2ncc(C#N)c(Nc3ccc(F)c(Cl)c3)c2cc1NC(=O)/C=C/C(C)N(C)C (stereo not given)
9570 | COc1cc(NC(=O)/C=C/CN2CCOCC2)cc2c(Nc3cccc(Br)c3)c(C#N)cnc12
6670 | COc1cc2ncc(C#N)c(Nc3ccc(F)c(Cl)c3)c2cc1NC(=O)/C=C/CN1CCOCC1
910 | COc1cc2ncc(C#N)c(Nc3ccc(F)c(Cl)c3)c2cc1NC(=O)/C=C/CN(C)C
1150 | CCOc1cc2ncc(C#N)c(Nc3cccc(Br)c3)c2cc1NC(=O)/C=C/CN(C)C
880 | CCN(CC)C(C)/C=C/C(=O)Nc1cc2c(Nc3ccc(F)c(Cl)c3)c(C#N)cnc2cc1OC (stereo not given)
12300 | C/C=C/C(=O)Nc1ccc2ncc(C#N)c(Nc3cccc(Br)c3)c2c1
5380 | COc1cc2ncc(C#N)c(Nc3cccc(Br)c3)c2cc1NC(=O)/C=C/CN1CCOCC1
1460 | CN(C)C/C=C/C(=O)Nc1cc2c(Nc3ccc(F)c(Cl)c3)c(C#N)cnc2cc1OC(F)(F)F
660 | CCN(CC)C/C=C/C(=O)Nc1cc2c(Nc3ccc(F)c(Cl)c3)c(C#N)cnc2cc1OC

target: Epidermal growth factor receptor (Homo sapiens, UniProt P00533); details: not given
Sequence (P00533 whole entry): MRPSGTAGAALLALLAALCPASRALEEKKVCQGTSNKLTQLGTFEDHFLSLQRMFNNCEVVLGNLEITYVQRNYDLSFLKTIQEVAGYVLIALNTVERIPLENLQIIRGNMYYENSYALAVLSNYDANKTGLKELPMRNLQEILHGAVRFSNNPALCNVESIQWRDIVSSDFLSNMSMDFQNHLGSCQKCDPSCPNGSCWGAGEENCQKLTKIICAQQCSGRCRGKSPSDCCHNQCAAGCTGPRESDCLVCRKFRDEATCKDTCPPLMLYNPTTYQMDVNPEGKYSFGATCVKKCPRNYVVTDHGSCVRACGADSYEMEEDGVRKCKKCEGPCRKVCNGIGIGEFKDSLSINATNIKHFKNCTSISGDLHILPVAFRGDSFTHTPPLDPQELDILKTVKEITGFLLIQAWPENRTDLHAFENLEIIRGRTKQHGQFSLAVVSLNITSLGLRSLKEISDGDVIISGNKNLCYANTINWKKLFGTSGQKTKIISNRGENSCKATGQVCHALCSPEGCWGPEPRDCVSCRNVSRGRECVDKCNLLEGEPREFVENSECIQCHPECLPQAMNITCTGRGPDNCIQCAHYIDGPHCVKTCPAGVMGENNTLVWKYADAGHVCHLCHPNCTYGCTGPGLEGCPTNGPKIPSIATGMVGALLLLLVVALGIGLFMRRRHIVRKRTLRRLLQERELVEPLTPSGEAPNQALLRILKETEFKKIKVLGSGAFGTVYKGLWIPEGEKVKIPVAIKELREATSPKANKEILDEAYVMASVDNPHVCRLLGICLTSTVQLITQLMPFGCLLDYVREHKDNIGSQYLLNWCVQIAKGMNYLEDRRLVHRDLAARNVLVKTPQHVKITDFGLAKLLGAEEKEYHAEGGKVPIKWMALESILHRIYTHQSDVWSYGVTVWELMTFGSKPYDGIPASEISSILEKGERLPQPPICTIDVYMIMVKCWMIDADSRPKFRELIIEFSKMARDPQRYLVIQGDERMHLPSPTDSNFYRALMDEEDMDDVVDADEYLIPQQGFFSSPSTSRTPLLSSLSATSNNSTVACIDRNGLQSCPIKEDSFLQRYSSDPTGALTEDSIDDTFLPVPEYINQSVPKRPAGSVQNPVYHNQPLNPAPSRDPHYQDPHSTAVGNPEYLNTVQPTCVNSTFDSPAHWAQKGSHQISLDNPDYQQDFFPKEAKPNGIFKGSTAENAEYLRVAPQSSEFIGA

SMILES | IC50 [nM]
N#Cc1cnc2ccc(NC(=O)C#CCN3CCSCC3)cc2c1Nc1cccc(Br)c1 | 550
